E coli WT exp: E. coli BW25113 growth inhibition, expanded screen; AID 710; growth inhibition, % at 100 µM; actives 0.15% (n = 98,000); OD600 absorbance;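 active means growth inhibition above about 50% at one test dose, limit read from the data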;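 further: growth measured after 20 h incubation at 37 °C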
tolC growth inh: E. coli tolC mutant growth inhibition; E. coli BW25113 tolC mutant growth, OD615; growth inhibition, % at 10 µM (by protocol); actives 2.2% (n = 65,000);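 active means growth inhibition at or above a cutoff equal to the mean over every tested compound plus 3 SD, cut at about 60% in these data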;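 further: growth measured after 20 h incubation at 37 °C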
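System: E. coli ΔtolC::kan strain BW25113; Buffer or medium: LB broth supplemented with 50 µg/mL kanamycin; Compound: 10 µM final, single dose; Incubation: bacterial growth with compound for 20 h at 37 °C; Signal: A615 absorbance measurement; Evaluation: growth inhibition in percent.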
PostGolgi ctrl: yeast control strain growth, post-Golgi counter-screen; efflux-deficient yeast background strain, growth absorbance A615, 16 h; inhibition, % at 10 µM; AID 738; actives 5% (n = 98,000)
PostGolgi yeast: growth inhibition of a yeast mutant, post-Golgi transport screen. post-Golgi transport phenotypic cell assay. actives 0.9% (n = 98,000). inhibition, % at 10 µM;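 further: yeast cells grown in 1536-well plates; yeast grown about 18 h at 30C before absorbance read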
Cav3 T inh: human Cav3.2 channel inhibition, primary screen; O95180; Cav3.2-expressing cells, Fluo-4 calcium fluorescence FDSS; active compounds read low; B-score at 10 µM; actives 4% (n = 100,000); AID 449739;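 active means single-dose well whose peak fluorescence ratio is a statistical outlier from its plate by either plate-standardised score or position-corrected B-score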
Hits are given with their value. Shown are actives, neighbours in structure and some others; about 8.4% of the full set was active somewhere. Unless noted, no stated cut-off is given here; in the data, active means inhibition above about 30%; inactive means the rest.

How did O=C(c1ccco1)N1CCN(C(=O)c2ccccc2Oc2ccccc2)CC1 do in these assays?
E coli WT exp: inactive; tolC growth inh: inactive; PostGolgi ctrl: inactive; PostGolgi yeast: inactive; Cav3 T inh: -5

What do the screens show for `CCCCNS(=O)(=O)c1ccc2nc(SCC(=O)Nc3sccc3C#N)[nH]c2c1`?
E coli WT exp: inactive; tolC growth inh: inactive; PostGolgi ctrl: inactive; PostGolgi yeast: inactive; Cav3 T inh: -3.5

Results for CN(c1ccccc1)c1nc(-n2ccnc2)nc(-n2ccnc2)n1 ?
E coli WT exp: inactive; tolC growth inh: inactive; PostGolgi ctrl: 55; PostGolgi yeast: 48; Cav3 T inh: inactive

How did COc1ccc(CNC(=O)C(c2cccs2)N(Cc2ccco2)C(=O)Cc2cccs2)cc1 (stereo not drawn) do in these assays?
Cav3 T inh: -7.2

What do the screens show for `Cn1c(=O)n(Cc2ccccc2)c(=O)c2c1nc1n2CCCN1C1CCCCC1`?
tolC growth inh: inactive

What do the screens show for `COc1ccc(CCNC(=O)C2CC3Cn4c(nc5ccccc54)C3N2Cc2ccccc2)cc1` (stereo not drawn)?
Cav3 T inh: inactive

What do the screens show for `Cc1ccc(C(=O)CCC(=O)Nc2cccnc2)cc1C`?
E coli WT exp: inactive; tolC growth inh: inactive; PostGolgi ctrl: inactive; PostGolgi yeast: inactive; Cav3 T inh: inactive

What do the screens show for `Cc1cccc(Cn2c(=O)c3c(nc4n3CCCN4Cc3ccccc3)n(C)c2=O)c1`?
E coli WT exp: inactive; tolC growth inh: 74; PostGolgi ctrl: 42; PostGolgi yeast: inactive; Cav3 T inh: inactive

Results for CSc1cc(-c2ccc(Cl)cc2)c(C(=O)N2CCCC2)s1 ?
E coli WT exp: inactive; PostGolgi ctrl: inactive; PostGolgi yeast: inactive; Cav3 T inh: -4.4

What do the screens show for `Cc1ccc(S(=O)(=O)N(Cc2ccccc2)Cc2ccco2)cc1`?
E coli WT exp: inactive; tolC growth inh: 64; PostGolgi ctrl: inactive; PostGolgi yeast: inactive; Cav3 T inh: inactive

Results for O=S(=O)(Nc1ccc2c3c(cccc13)CC2)c1ccc(F)cc1 ?
E coli WT exp: inactive; PostGolgi ctrl: 40; PostGolgi yeast: inactive

What do the screens show for `CCc1ccc(-c2nc(CN3CCC(C(=O)NCc4ccccc4OC)CC3)c(C)o2)cc1`?
E coli WT exp: inactive; tolC growth inh: inactive; PostGolgi ctrl: inactive; PostGolgi yeast: inactive; Cav3 T inh: -8.6

What do the screens show for `COC(=O)c1[nH]c2ccccc2c1NC(=O)CN1CCN(c2cccc(OC)c2)C(C)C1` (stereo not drawn)?
E coli WT exp: inactive; tolC growth inh: 77; PostGolgi ctrl: inactive; PostGolgi yeast: inactive; Cav3 T inh: inactive

How did COc1ccc(CNC(=O)c2ccc3c(c2)N(C)C(=O)CS3=O)cc1 (stereo not drawn) do in these assays?
E coli WT exp: inactive; tolC growth inh: inactive; PostGolgi ctrl: inactive; PostGolgi yeast: inactive; Cav3 T inh: inactive

What do the screens show for `CCN(CC(=O)Nc1ccc2c(c1)OC(F)(F)O2)Cc1nc2ccccc2c(=O)[nH]1`?
E coli WT exp: inactive; PostGolgi ctrl: inactive; PostGolgi yeast: inactive; Cav3 T inh: inactive

How did CCOC(=O)C1CCCN(c2c(C(=O)c3ccccc3)cnc3ccc(OC)cc23)C1 (stereo not drawn) do in these assays?
Cav3 T inh: -6.8

How did COc1cccc(NC(=O)CCc2nc(-c3ccccc3F)no2)c1 do in these assays?
E coli WT exp: inactive; PostGolgi ctrl: inactive; PostGolgi yeast: inactive; Cav3 T inh: inactive

Results for Cc1nnc(NC(=O)c2ccc(S(=O)(=O)N(C)Cc3ccccc3)cc2)o1 ?
E coli WT exp: inactive; tolC growth inh: 74.5; PostGolgi ctrl: inactive; PostGolgi yeast: inactive; Cav3 T inh: inactive

What do the screens show for `COc1ccc(C(=O)/C=C\c2ccc(NC(=O)c3cccs3)cc2)cc1`?
E coli WT exp: inactive; PostGolgi ctrl: inactive; PostGolgi yeast: inactive; Cav3 T inh: inactive

What do the screens show for `O=C(Nc1ccccc1N1CCN(C(=O)c2ccc(Cl)cc2)CC1)c1cc2ccccc2o1`?
E coli WT exp: inactive; tolC growth inh: inactive; PostGolgi ctrl: inactive; PostGolgi yeast: inactive; Cav3 T inh: -3.1

What do the screens show for `C=CCSc1ncccc1C(=O)NCc1ccccc1`?
E coli WT exp: inactive; tolC growth inh: inactive; PostGolgi ctrl: inactive; PostGolgi yeast: inactive; Cav3 T inh: inactive

Results for Cc1ccccc1C(=O)NC(C)c1ccc2c(c1)CCCC2 (stereo not drawn) ?
E coli WT exp: inactive; PostGolgi ctrl: inactive; PostGolgi yeast: inactive; Cav3 T inh: inactive

Results for CC1=C(CO)C(=O)OC([C@@H](C)C2CC[C@H]3C4C[C@H]5O[C@]56[C@@H](O)C=CC(=O)[C@]6(C)C4CC[C@]23C)C1 (stereo partly drawn) ?
Cav3 T inh: inactive

What do the screens show for `COc1cc(N/C=C(\C(C)=O)c2ccccc2)cc(OC)c1`?
E coli WT exp: inactive; PostGolgi ctrl: inactive; PostGolgi yeast: inactive; Cav3 T inh: inactive

How did O=C(c1ccc(OCC2CCCO2)cc1)N1CCN(c2ccccc2)CC1 (stereo not drawn) do in these assays?
E coli WT exp: inactive; tolC growth inh: inactive; PostGolgi ctrl: inactive; PostGolgi yeast: inactive; Cav3 T inh: inactive

How did CCOc1cnc(-c2ccc(OC)cc2)o1 do in these assays?
E coli WT exp: inactive; PostGolgi ctrl: inactive; PostGolgi yeast: 31

What do the screens show for `COCCNC(=O)c1cc2c(=O)n(C)c3ccccc3c2n1C`?
E coli WT exp: inactive; tolC growth inh: inactive; PostGolgi ctrl: inactive; PostGolgi yeast: inactive; Cav3 T inh: inactive

Results for CC(=O)N1CCN(c2cc(N3CCc4ccccc4C3)c(F)cc2[N+](=O)[O-])CC1 ?
E coli WT exp: inactive; PostGolgi ctrl: inactive; PostGolgi yeast: inactive; Cav3 T inh: inactive

What do the screens show for `CCOc1ccc(CN2CCNC(=O)C2CC(=O)OC)cc1` (stereo not drawn)?
E coli WT exp: inactive; tolC growth inh: inactive; PostGolgi ctrl: inactive; PostGolgi yeast: inactive; Cav3 T inh: inactive

Results for O=C1CCCCC(=O)N(c2ccccc2)c2ccccc21 ?
E coli WT exp: inactive; tolC growth inh: inactive; PostGolgi ctrl: 32; PostGolgi yeast: inactive; Cav3 T inh: inactive

What do the screens show for `O=C(O)c1cc(C(F)(F)F)nc2c(C(F)(F)F)cccc12`?
Cav3 T inh: inactive

How did COc1ccccc1-c1cc(C(F)(F)F)nc(N2CCOCC2)n1 do in these assays?
E coli WT exp: inactive; tolC growth inh: 61.6; PostGolgi ctrl: inactive; PostGolgi yeast: inactive; Cav3 T inh: inactive

Results for CCOC(=O)c1c(CN2CCCCC2C)oc2ccc(OC)cc12 (stereo not drawn) ?
E coli WT exp: inactive; PostGolgi ctrl: inactive; PostGolgi yeast: 30.5; Cav3 T inh: inactive

What do the screens show for `Cc1oc(-c2ccc(Cl)cc2)nc1CN1CCC(C(=O)N2CCN(Cc3ccccc3)CC2)CC1`?
E coli WT exp: inactive; tolC growth inh: inactive; PostGolgi ctrl: 33; PostGolgi yeast: inactive

Results for Cc1ccc2c(c1)[nH]c1c(=O)n(Cc3ccccn3)cnc12 ?
E coli WT exp: inactive; tolC growth inh: inactive; PostGolgi ctrl: inactive; PostGolgi yeast: inactive; Cav3 T inh: inactive

How did O=C(Cc1ccc(Cl)cc1)Nc1ccc(N2CCN(C(=O)c3ccco3)CC2)cc1 do in these assays?
E coli WT exp: inactive; tolC growth inh: inactive; PostGolgi ctrl: 43; PostGolgi yeast: inactive; Cav3 T inh: inactive
